Measurements gathered from unrelated publications.
DHODH: Dihydroorotate dehydrogenase (quinone), mitochondrial (DHODH, Homo sapiens, UniProt Q02127)
DYRK1B: Dual specificity tyrosine-phosphorylation-regulated kinase 1B (DYRK1B, Homo sapiens, UniProt Q9Y463)
PTGS2: Prostaglandin G/H synthase 2 (PTGS2, Homo sapiens, UniProt P35354)
TYMS: Thymidylate synthase (TYMS, Homo sapiens, UniProt P04818)
EPHA7: Ephrin type-A receptor 7 (EPHA7, Homo sapiens, UniProt Q15375)
PSMB8: Proteasome subunit beta type-8 (PSMB8, Homo sapiens, UniProt P28062)

CC(=O)N[C@@H](CC(=O)O)C(=O)N[C@@H](CCC(=O)O)C(=O)N[C@H](C(=O)N[C@H](C=O)CC(=O)O)C(C)C  IC50 (Caspase-7 (CASP7, Homo sapiens, UniProt P55210); enzyme activity, inhibitor): 0.00175 µM
Cc1nc(Nc2ccc(C)c(Cl)c2)c2c(C)noc2n1  IC50 (DHODH; enzyme activity, inhibitor, absorbance): > 50 µM
Cn1cc(C2=C(c3coc4ccccc34)C(=O)NC2=O)c2cc(Br)ccc21  IC50 (DYRK1B; enzyme activity, inhibitor): 0.59 µM
CS(=O)(=O)c1ccc(-c2nc3ccccn3c2Nc2ccccc2)cc1  IC50 (PTGS2; enzyme activity, inhibitor): 0.07 µM
CCOC(=O)C1CCN(C(=O)c2ccc(N(C)Cc3cnc4nc(N)nc(N)c4n3)cc2)CC1  IC50 (TYMS; enzyme activity, inhibitor): 74 µM
CC[C@@H]1[C@H](F)C(=O)N[C@@H]1COc1nccc2cc(C(N)=O)c(OC)cc12  IC50 (EPHA7; enzyme activity, inhibitor): > 5 µM
Cc1ncc(C(=O)N[C@H](C(=O)N[C@@H](CC(C)C)C(=O)N[C@H](/C=C/S(C)(=O)=O)Cc2ccc(CN)cc2)C2CCCCC2)s1  IC50 (PSMB8; enzyme activity, inhibitor; lysate): 3.14 µM
Cc1ccc(Nc2c(-c3ccc(S(C)(=O)=O)cc3)nc3cccc(C)n23)cc1  IC50 (PTGS2; enzyme activity, inhibitor): 0.12 µM
O=C(O)C1=CC(=C(c2ccc(O)c(C(=O)O)c2)c2ccc(O)c(C(=O)O)c2)C=CC1=O  IC50 (PFKM (Oryctolagus cuniculus, UniProt P00511); enzyme activity, inhibitor): 3.92 µM
COc1ccc(C[C@H](NC(=O)[C@H](C)NC(=O)CN2CCOCC2)C(=O)N[C@H](C(=O)[C@@]2(C)CO2)C2CCCCC2)cc1  IC50 (PSMB8; enzyme activity, inhibitor; lysate): > 10 µM
C=C1/C(=C\C=C2/CCC[C@]3(C)[C@@H]([C@H](C)/C=C/[C@@H](O)C4CC4)CC[C@@H]23)C[C@@H](O)C[C@@H]1O  IC50 (Multidrug resistance-associated protein 1 (ABCC1, Homo sapiens, UniProt P33527); transporter uptake, inhibitor, radiometric; cell membranes): 12.3 µM
Cc1ncc(C(=O)N[C@@H](CC(C)C)C(=O)N[C@@H](CC2CCCCC2)C(=O)N[C@H](/C=C/S(C)(=O)=O)Cc2ccc(CN)cc2)s1  IC50 (PSMB8; enzyme activity, inhibitor; lysate): > 10 µM
COC[C@@H](C)NC1CCC(Nc2cc(-c3cccc(NCC4(C#N)CCOCC4)n3)c(Cl)cn2)CC1 (some centres unmarked)  IC50 (DYRK1B; enzyme activity, inhibitor, FRET): 0.35 µM
Oc1ccc(Cl)cc1Nc1nc(NCC2CCCO2)c2ccccc2n1 (centres unmarked)  IC50 (Lysosomal acid glucosylceramidase (GBA1, Homo sapiens, UniProt P04062, R534H); enzyme activity, inhibitor, fluorescence; pH 5.9): 1.5 µM
CCOc1ccc2c(-c3cc(C)nc(Nc4cc(OC)cc(C(F)(F)F)c4)n3)cnn2n1  IC50 (DYRK1B; enzyme activity, inhibitor): > 10 µM
Cc1nc(Nc2ccc(S(F)(F)(F)(F)F)cc2)c2c(C)noc2n1  IC50 (DHODH; enzyme activity, inhibitor, absorbance): > 50 µM
Oc1ccc2ccccc2n1  IC50 (Serum paraoxonase/arylesterase 1 (PON1, Homo sapiens, UniProt P27169); enzyme activity, inhibitor): 4.4 µM
Cc1ncc(C(=O)N[C@@H](CC2CCCC3CCCCC32)C(=O)N[C@@H](CC(C)C)C(=O)N[C@H](/C=C/S(C)(=O)=O)Cc2ccc(CN)cc2)s1 (some centres unmarked)  IC50 (PSMB8; enzyme activity, inhibitor; lysate): 0.555 µM
CCOCc1nc(O)c(-c2nnc(Cc3ccc(Cl)cn3)o2)c(O)c1-c1c(OC)cccc1OC  IC50 (Alpha-1D adrenergic receptor (ADRA1D, Homo sapiens, UniProt P25100); ligand displacement, radioligand): > 30 µM
Cc1c(C(=O)NC(C)c2nc[nH]n2)[nH]c(Cl)c1C1(c2ccc(C(F)(F)F)nc2)CC1 (centres unmarked)  IC50 (DHODH; enzyme activity, inhibitor): > 100 µM
Cc1ccc(NC(=O)c2ccc(C)c(C(F)(F)F)c2)cc1C#Cc1nn(C2CCC(O)CC2)c2ncnc(N)c12 (centres unmarked)  IC50 (EPHA7; enzyme activity, inhibitor, radiometric): 0.143 µM
Cc1ncc(C(=O)N[C@@H](CC2CCC(C)CC2)C(=O)N[C@@H](CC(C)C)C(=O)N[C@H](/C=C/S(C)(=O)=O)Cc2ccc(CN)cc2)s1 (some centres unmarked)  IC50 (PSMB8; enzyme activity, inhibitor; lysate): > 10 µM
CCCCCCCC(=O)N[C@H](CN1CCCC1)[C@H](O)c1ccc2c(c1)OCCO2  IC50 (Lysosomal acid glucosylceramidase (GBA1, Homo sapiens, UniProt P04062); enzyme activity, inhibitor): 15 µM
CN1CCN(c2ccc(Nc3ncc4cc(C#N)c(=O)n(C5CCCC5)c4n3)cc2)CC1  IC50 (Ephrin type-B receptor 3 (EPHB3, Homo sapiens, UniProt P54753); enzyme activity, inhibitor): 2.54 µM
COC1CCC(C[C@H](NC(=O)[C@H](CC(C)C)NC(=O)c2cnc(C)s2)C(=O)N[C@H](/C=C/S(C)(=O)=O)Cc2ccc(CN)cc2)CC1 (some centres unmarked)  IC50 (PSMB8; enzyme activity, inhibitor; lysate): > 10 µM
O=c1c2cc(Br)c(Br)n2cc2n1CCC2  IC50 (Proteasome subunit beta type-8, chymotrypsin-like site (PSMB8, Homo sapiens, UniProt P28062); enzyme activity, inhibitor): > 100 µM
COC(=O)C1CCN(C(=O)c2ccc(NCc3cnc4nc(N)nc(N)c4n3)cn2)CC1  IC50 (TYMS; enzyme activity, inhibitor): 80 µM
Cc1nc(NC2CCc3cc(Br)ccc3C2)c2c(C)noc2n1 (centres unmarked)  IC50 (DHODH; enzyme activity, inhibitor, absorbance): > 100 µM
Cc1ncc(C(=O)N[C@@H](CC2CCC(C3CCCCC3)CC2)C(=O)N[C@@H](CC(C)C)C(=O)N[C@H](/C=C/S(C)(=O)=O)Cc2ccc(CN)cc2)s1 (some centres unmarked)  IC50 (PSMB8; enzyme activity, inhibitor; lysate): > 10 µM
COc1ccc(S(=O)(=O)ON=C2C=C(C)C(=O)C(C)=C2)cc1  IC50 (CREB-binding protein (CREBBP, Homo sapiens, UniProt Q92793); enzyme activity, inhibitor, radiometric): > 100 µM
CC(C)C[C@H](NC(=O)[C@H](CC(C)C)NC(=O)[C@H](Cc1ccccc1)NC(=O)CN=[N+]=[N-])C(=O)N[C@H](/C=C/S(C)(=O)=O)Cc1ccc(CN)cc1  IC50 (PSMB8; enzyme activity, inhibitor; lysate): 1.3 µM
CCn1ncc2c1-c1cnc(N)c(c1)O[C@H](C)c1cc(F)ccc1-c1nn(C)nc1C2  IC50 (EPHA7; enzyme activity, inhibitor, radiometric): 0.379 µM
